The source of these data is ChEMBL document CHEMBL4725371, “A Novel Redox Modulator Induces a GPX4-Mediated Cell Death That Is Dependent on Iron and Reactive Oxygen Species” (J Med Chem, 2020).

pIC50: −log10 of the molar value. Calls of active or inactive are those of the source. The calls are words filed in the database; no cut-off is given here.

For data set [1], the system named is MIA PaCa-2. Description: Inhibition of colony formation in human MIA PaCa-2 cells at 0.5 uM measured after 7 to 9 days in presence of ferroptosis inhibitor liproxstatin-1 by crystal violet staining based assay. Format: functional, cell-based. The conditions noted are these: time day 7-9. Summed up: (§1)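 Cells seeded overnight in 96-well plates at 300 cells/well (MIA PaCa-2) or 600 cells/well (BxPC-3), in RPMI 1640 with 10% FBS. Inhibitor added 1 h before compound, then continuous exposure for 7–9 days until control wells were 80–90% confluent. Stained with 0.05% crystal violet for 30 min, imaged after overnight drying and quantified.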

Data set [2] relates to MIA PaCa-2. Description: Inhibition of colony formation in human MIA PaCa-2 cells at 0.25 to 1 uM measured after 7 to 9 days in presence of caspase-dependent apoptosis inhibitor Z-VAD by crystal violet staining based assay. Format: functional, cell-based. Conditions: dose microM 0.25-1, time day 7-9. In a few lines: as §1
Data set [3] has as its system PANC-1. Description: Induction of reactive oxygen species in human PANC-1 cells at 10 uM measured after 1 hr by CM-H2DCFDA dye based fluorescence assay. Format: functional, cell-based. Summed up: (§2)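 1.8 × 10⁴ cells per well were attached overnight, then loaded with 10 μM CM-H2DCFDA in HBSS for 40 min at 37 °C and washed. Compounds were added in HBSS. Fluorescence was read at Ex 483 / Em 530 nm. TBHP was the positive control. NAC at 3 mM was used where stated.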

Data set [4] concerns PANC-1. Kind of data set: Induction of DNA damage in human PANC-1 cells assessed as increase in H2AX phosphorylation at 1.2 to 1.8 uM measured after 4 hrs by Western blot analysis. Format: functional, cell-based. The conditions noted are these: dose microM 1.2-1.8, time 4.0 hrs. Summed up: (§3)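 Cells were treated 4 h at the stated concentrations and lysed in RIPA with protease and phosphatase inhibitors. 25 μg protein was resolved on 10% SDS gels, transferred to PVDF and probed for STAT3, pSTAT3, pH2AX and GAPDH. Detection used fluorescent secondary antibodies, with normalisation to loading control.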
(Immunoblotting shows a protein as a band on a membrane.)

Data set [5] deals with MIA PaCa-2. Kind of data set: Induction of DNA damage in human MIA PaCa-2 cells assessed as increase in H2AX phosphorylation at 1 to 1.5 uM measured after 4 hrs by Western blot analysis. Format: functional, cell-based. The conditions noted are these: dose microM 1-1.5, time 4.0 hrs. In a few lines:
as §3

The subject of data set [6] is MIA PaCa-2. Description: Inhibition of colony formation in human MIA PaCa-2 cells at 0.375 to 0.75 uM measured after 7 to 9 days in presence of GPX4 inhibitor RSL3 by crystal violet staining based assay. Conditions: dose microM 0.375-0.75, time day 7-9. In kind it is functional, cell-based. In a few lines:
as §1

For data set [7], the system named is BXPC-3. Description: Cytotoxicity against human BXPC-3 cells measured after 72 hrs by MTT assay. The conditions noted are these: BXPC-3, 72 h. Format: functional, cell-based. Summed up: (§4)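 Cells were kept in RPMI 1640 with 10% FBS at 37 °C, 5% CO₂, under 35 passages. Cells were seeded, attached overnight and treated with compound or DMSO for 72 h. MTT was added at 0.3 mg/mL for 3 h, then dissolved in DMSO and read as absorbance at 570 nm. IC50 was fitted from the curve. Values are mean ± sd of three independent experiments.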

Data set [8] has as its system MIA PaCa-2. Kind of data set: Effect on glutathione level in human MIA PaCa-2 cells at 1.5 to 6 uM measured after 2 to 4 hrs by GSH/GSSG-glo assay. Format: functional, cell-based. Conditions: dose microM 1.5-6, time hrs 2-4. Summed up: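 GSH/GSSG-Glo luminescent assay: 15,000–20,000 MIA PaCa-2 cells per well, attached overnight, treated 2 h and 4 h. Cells were lysed with total or oxidized glutathione reagent, then luciferin generation (30 min, room temperature) and detection reagents added. Luminescence was read after 15 min. Ratio was computed from net RLU as (total − GSSG)/(GSSG/2).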

Data set [9] has as its target T1, Phospholipid hydroperoxide glutathione peroxidase GPX4 (Homo sapiens) (UniProt P36969).
T1 sequence (whole entry): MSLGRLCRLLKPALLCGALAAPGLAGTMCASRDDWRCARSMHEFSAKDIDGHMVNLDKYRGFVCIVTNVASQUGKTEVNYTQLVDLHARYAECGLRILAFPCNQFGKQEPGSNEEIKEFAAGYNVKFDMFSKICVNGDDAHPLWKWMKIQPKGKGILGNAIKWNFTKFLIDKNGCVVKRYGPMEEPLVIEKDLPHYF
Kind of data set: Binding affinity to GPX4 in human PANC-1 cells assessed as protein destabilization by measuring reduction in melting temperature at 100 uM measured after 1 hr by thermal shift assay. Format: cell-based.

A short description of data set [10]: Drug metabolism in mouse plasma assessed as 6-[4-[(3S,5R)-3,5-dihydroxy-4-methyl-piperazin-1-yl]anilino]quinazoline-5,8-dione formation at 500 uM measured after 0.5 hrs by LC-MS/MS analysis. In kind it is ADME, cell-free. In a few lines:
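Compound (500 μM DMSO stock, 1 μL per 500 μL) was incubated in pooled mouse plasma. Samples were taken at 0.5 h and metabolites identified by LC-MS/MS.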

Data set [11] has as its system MIA PaCa-2. Kind of data set: Down regulation of LRPPRC expression in human MIA PaCa-2 cells at 3 times IC50 measured after 4 hrs in presence of NQO1 inhibitor dicoumarol by proteomics analysis. In kind it is functional, cell-based.
For data set [12], the system named is MIA PaCa-2. Kind of data set: Down regulation of PNPT1 expression in human MIA PaCa-2 cells at 3 times IC50 measured after 4 hrs in presence of NAC by proteomics analysis. Format: functional, cell-based.
Data set [13] relates to PANC-1. Description: Cytotoxicity against human PANC-1 cells measured after 72 hrs by MTT assay. The conditions noted are these: PANC-1, 72 h. In kind it is functional, cell-based. In a few lines:
as §4
On the technique in general: Formazan colour is commonly taken as a measure of viable cells.

The test system of a further data set is CT26. Description: Antitumor activity against mouse CT26 cells implanted in Balb/c mouse assessed as tumor shrinkage at 20 mg/kg, ip. Format: functional, organism-based. Summed up: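 Female Balb/c mice aged 5–6 weeks, implanted subcutaneously in right flank with 1 × 10⁶ CT-26 cells in DPBS. Dosing began 7 days later with randomisation (n = 5/group, mean tumour 97–117 mm³). IV dosing was 3 times weekly and IP dosing was given. Vehicle control given daily IP. Mice were euthanised four hours post-dose after 17 days of dosing.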

Data set [14] concerns MIA PaCa-2. Description: Induction of reactive oxygen species in human MIA PaCa-2 cells at 5 to 10 uM measured up to 4 hrs by CM-H2DCFDA dye based fluorescence assay. Format: functional, cell-based. The conditions noted are these: dose microM 5-10, time hrs <=4, TDE = time-dependent effect. Summed up:
as §2

Data set [15] has as its system MIA PaCa-2. Description: Inhibition of colony formation in human MIA PaCa-2 cells at 0.5 uM measured after 7 to 9 days in presence of iron chelator deferoxamine by crystal violet staining based assay. In kind it is functional, cell-based. The conditions noted are these: time day 7-9. In a few lines:
as §1

The test system of data set [16] is BXPC-3. Description: Inhibition of colony formation in human BXPC-3 cells at 0.375 uM measured after 7 to 9 days in presence of GPX4 inhibitor RSL3 by crystal violet staining based assay. Conditions: time day 7-9. In kind it is functional, cell-based. In a few lines:
as §1

In data set [17] the test system is MIA PaCa-2. Description: Cytotoxicity against human MIA PaCa-2 cells measured after 72 hrs in presence of N-acetylcysteine by MTT assay. Conditions: MIA PaCa-2, 72 h. In kind it is functional, cell-based.
The subject of data set [18] is MIA PaCa-2. Description: Down regulation of PNPT1 expression in human MIA PaCa-2 cells at 3 times IC50 measured after 4 hrs in presence of NQO1 inhibitor dicoumarol by proteomics analysis. Format: functional, cell-based.
In data set [19] the test system is PANC-1. Kind of data set: Down regulation of LRPPRC expression in human PANC-1 cells at 3 times IC50 measured after 1 to 24 hrs by proteomics analysis. Conditions: time hrs 1-24. Format: functional, cell-based.
Data set [20] concerns MIA PaCa-2. Description: Inhibition of colony formation in human MIA PaCa-2 cells at 0.4 to 0.8 uM measured after 7 to 9 days in presence of necroptosis inhibitor necrostatin-1 by crystal violet staining based assay. Conditions: dose microM 0.4-0.8, time day 7-9. In kind it is functional, cell-based. Summed up: as §1

For `CN1CCN(c2ccc(NC3=CC(=O)c4ncncc4C3=O)cc2)CC1`, the inhibition result in the data set with MIA PaCa-2 [1], in the data set with MIA PaCa-2 [6], in the data set with MIA PaCa-2 [15] and in the data set with BXPC-3 [16] was “inactive” in each case. In addition, the inhibition entry in the data set on MIA PaCa-2 [2] and with MIA PaCa-2 [20] was “Active” each time. The outcome (with PANC-1 [3]; with PANC-1 [4]; with MIA PaCa-2 [5]; in data set [9]; in the data set with MIA PaCa-2 [12]; in the data set with CT26) was Active. In addition, the figures for the pIC50 with BXPC-3 [7], in the data set with PANC-1 [13] and in the data set on MIA PaCa-2 [17] were 6.05, 6.47 and 5.95, respectively. Also, the result in the data set on MIA PaCa-2 [8], in the data set on MIA PaCa-2 [11], in the data set on MIA PaCa-2 [18] and in the data set with PANC-1 [19] was inactive. Moreover, the Drug metabolism result in data set [10] is listed as “Metabolite_Detected”. The Activity entry in the data set on MIA PaCa-2 [14] is “Tde”.

What is called pIC50 is −log10 of the IC50, conventionally taken in molar units.
